From ChEMBL document CHEMBL4433207, “Novel Isoxazole Derivatives with Potent FXR Agonistic Activity Prevent Acetaminophen-Induced Liver Injury” (ACS Med Chem Lett, 2019)
Values belong to the compound of their own block, whether it stands above or below them. Calls of active or inactive are those of the source. The calls are words filed in the database; no cut-off is given here.

Columns and labels:
[1] = target: T1, G-protein coupled bile acid receptor 1 (Homo sapiens) (UniProt Q8TDU6); test: Agonist activity at human GPBAR1 expressed in HEK293T cells at 10 uM after 18 hrs by cAMP response element driven luciferase reporter gene assay; assay type: functional, cell-based
T1 sequence (whole entry): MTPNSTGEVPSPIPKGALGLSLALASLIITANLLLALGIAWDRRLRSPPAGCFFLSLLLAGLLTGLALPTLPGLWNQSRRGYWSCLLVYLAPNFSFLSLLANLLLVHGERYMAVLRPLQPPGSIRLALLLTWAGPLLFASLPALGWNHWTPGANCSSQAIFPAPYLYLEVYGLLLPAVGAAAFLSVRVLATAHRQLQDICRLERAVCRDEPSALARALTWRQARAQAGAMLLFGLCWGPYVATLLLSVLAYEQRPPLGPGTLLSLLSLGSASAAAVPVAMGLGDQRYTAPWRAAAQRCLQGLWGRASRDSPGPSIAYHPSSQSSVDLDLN

Mus musculus [2] = test: In-vivo agonist activity at FXR in C57BL/6N N mouse assessed as upregulation of SHP mRNA level at 10 mg/kg, po dosed daily via gavage for 3 days by RT-PCR analysis; assay type: functional, organism-based
Summary of the method: (§1)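 Mice dosed 10 mg/kg daily for 3 days, by gavage or i.p. Total liver RNA analysed by quantitative real-time PCR for SHP or BSEP mRNA, normalized to GAPDH mRNA; mean ± SEM of four mice per group.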

[3] = target: T2, Peroxisome proliferator-activated receptor gamma (Homo sapiens) (UniProt P37231); test: Transactivation of Gal4-fused PPARgamma LBD (unknown origin) expressed in HepG2 cells at 10 uM after 18 hrs by dual-glo luciferase assay; assay type: cell-based
T2 sequence (whole entry): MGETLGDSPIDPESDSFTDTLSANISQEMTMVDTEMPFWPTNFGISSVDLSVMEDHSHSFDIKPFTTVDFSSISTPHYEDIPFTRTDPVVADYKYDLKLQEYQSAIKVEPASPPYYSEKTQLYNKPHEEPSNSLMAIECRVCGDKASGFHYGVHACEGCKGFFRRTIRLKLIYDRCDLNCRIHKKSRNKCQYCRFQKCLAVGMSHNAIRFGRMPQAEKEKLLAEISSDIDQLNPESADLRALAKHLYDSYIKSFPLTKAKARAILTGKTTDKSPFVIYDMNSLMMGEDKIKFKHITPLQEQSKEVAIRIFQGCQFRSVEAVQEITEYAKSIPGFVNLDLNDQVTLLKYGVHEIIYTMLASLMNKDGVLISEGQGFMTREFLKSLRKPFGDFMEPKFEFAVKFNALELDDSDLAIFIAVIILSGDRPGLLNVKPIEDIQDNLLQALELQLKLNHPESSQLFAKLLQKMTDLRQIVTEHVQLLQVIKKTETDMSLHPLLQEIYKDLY

[4] = target: T3, Oxysterols receptor LXR-beta (Homo sapiens) (UniProt P55055); test: Transactivation of Gal4-fused LXRbeta LBD (unknown origin) expressed in HepG2 cells at 10 uM after 18 hrs by dual-glo luciferase assay; assay type: cell-based
T3 sequence (whole entry): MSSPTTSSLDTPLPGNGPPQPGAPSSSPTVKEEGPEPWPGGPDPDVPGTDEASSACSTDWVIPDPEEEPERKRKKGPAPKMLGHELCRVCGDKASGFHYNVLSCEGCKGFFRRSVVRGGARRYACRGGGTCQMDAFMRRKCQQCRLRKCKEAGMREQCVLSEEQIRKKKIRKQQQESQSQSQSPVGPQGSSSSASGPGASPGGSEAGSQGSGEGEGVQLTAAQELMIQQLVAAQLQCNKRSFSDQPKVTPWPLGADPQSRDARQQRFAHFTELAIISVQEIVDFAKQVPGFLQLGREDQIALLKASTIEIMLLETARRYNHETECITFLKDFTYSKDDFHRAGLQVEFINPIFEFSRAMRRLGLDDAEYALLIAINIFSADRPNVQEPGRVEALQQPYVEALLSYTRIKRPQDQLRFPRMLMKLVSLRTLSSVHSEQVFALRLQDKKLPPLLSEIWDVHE

Mus musculus [5] = test: Hepatoprotective activity against APAP-induced acute liver injury in C57BL/6N mouse assessed as reduction in plasma AST levels at 30 mg/kg, po administered 45 mins after APAP challenge; assay type: functional, organism-based
Summary of the method: (§2)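 C57Bl6 mice given a single 500 mg/kg APAP dose, with test agent at 30 mg/kg; surviving mice sacrificed 24 h later, blood and liver collected. Endpoints: serum AST/ALT, liver H&E histology, hepatic Ugt1a1/Ugt2b1/Sult1a1 mRNA, hepatic GSH, SOD activity and MDA, and plasma APAP, APAP-glucuronide and APAP-sulfate by LC–MS/MS. Mean ± SEM, 5–8 animals per group.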

Mus musculus [6] = test: Hepatoprotective activity against APAP-induced acute liver injury in C57BL/6N mouse assessed as increase in APAP metabolism by measuring increase in APAP-glucuronide level at 30 mg/kg, po administered 45 min after APAP challenge by LC-MS/MS analysis; assay type: functional, organism-based; summary of the method: as §2
Mus musculus [7] = test: In-vivo agonist activity at FXR in C57BL/6N N mouse assessed as upregulation of BSEP mRNA level at 10 mg/kg, po dosed daily via gavage for 3 days by RT-PCR analysis; assay type: functional, organism-based; summary of the method: as §1
Mus musculus [8] = test: In-vivo agonist activity at FXR in C57BL/6N N mouse assessed as upregulation of BSEP mRNA level at 10 mg/kg, ip dosed daily […] for 3 days by RT-PCR analysis; assay type: functional, organism-based; summary of the method: as §1
Mus musculus [9] = test: Hepatoprotective activity against APAP-induced acute liver injury in C57BL/6N mouse assessed as reduction in plasma ALT levels at 30 mg/kg, po administered 45 mins after APAP challenge; assay type: functional, organism-based; summary of the method: as §2
Mus musculus [10] = test: Hepatoprotective activity against APAP-induced acute liver injury in C57BL/6N mouse assessed as upregulation of UGT2B1 mRNA levels at 30 mg/kg, po administered 45 mins after APAP challenge; assay type: functional, organism-based; summary of the method: as §2
Mus musculus [11] = test: Hepatoprotective activity against APAP-induced acute liver injury in C57BL/6N mouse assessed as upregulation of UGT1A1 mRNA levels at 30 mg/kg, po administered 45 mins after APAP challenge; assay type: functional, organism-based; summary of the method: as §2
[12] = target: T4, Oxysterols receptor LXR-alpha (Homo sapiens) (UniProt Q13133); test: Transactivation of Gal4-fused LXRalpha LBD (unknown origin) expressed in HepG2 cells at 10 uM after 18 hrs by dual-glo luciferase assay; assay type: cell-based
T4 sequence (whole entry): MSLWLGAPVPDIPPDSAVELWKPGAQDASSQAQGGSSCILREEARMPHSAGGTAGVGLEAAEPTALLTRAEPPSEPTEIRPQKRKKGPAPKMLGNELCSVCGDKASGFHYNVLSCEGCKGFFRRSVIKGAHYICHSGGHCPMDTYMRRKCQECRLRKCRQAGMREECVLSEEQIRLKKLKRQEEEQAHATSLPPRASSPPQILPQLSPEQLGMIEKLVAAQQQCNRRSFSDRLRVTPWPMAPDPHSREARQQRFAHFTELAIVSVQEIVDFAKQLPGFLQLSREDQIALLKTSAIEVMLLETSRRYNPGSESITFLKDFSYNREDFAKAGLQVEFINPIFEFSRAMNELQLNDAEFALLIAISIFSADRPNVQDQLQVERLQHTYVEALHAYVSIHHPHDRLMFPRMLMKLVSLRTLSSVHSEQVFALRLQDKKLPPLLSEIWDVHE

Mus musculus [13] = test: Hepatoprotective activity against APAP-induced acute liver injury in C57BL/6N mouse assessed as increase in APAP metabolism by measuring increase in APAP-sulfate level at 30 mg/kg, po administered 45 min after APAP challenge by LC-MS/MS analysis; assay type: functional, organism-based; summary of the method: as §2
Mus musculus [14] = test: Hepatoprotective activity against APAP-induced acute liver injury in C57BL/6N mouse assessed as reduction in liver necrosis at 30 mg/kg, po administered 45 mins after APAP challenge by H and E staining based microscopic method; assay type: functional, organism-based; summary of the method: as §2
Mus musculus [15] = test: Hepatoprotective activity against APAP-induced acute liver injury in C57BL/6N mouse assessed as APAP plasma concentration at 30 mg/kg, po administered 45 min after APAP challenge by LC-MS/MS analysis (reference value: 1000 nM); assay type: functional, organism-based; summary of the method: as §2
Mus musculus [16] = test: In-vivo agonist activity at FXR in C57BL/6N N mouse assessed as upregulation of SHP mRNA level at 10 mg/kg, ip dosed daily […] for 3 days by RT-PCR analysis; assay type: functional, organism-based; summary of the method: as §1
Mus musculus [17] = test: Hepatoprotective activity against APAP-induced acute liver injury in C57BL/6N mouse assessed as increase in GSH levels at 30 mg/kg, po administered 45 mins after APAP challenge; assay type: functional, organism-based; summary of the method: as §2
Mus musculus [18] = test: Hepatoprotective activity against APAP-induced acute liver injury in C57BL/6N mouse assessed as upregulation of SULT1A1 mRNA levels at 30 mg/kg, po administered 45 mins after APAP challenge; assay type: functional, organism-based; summary of the method: as §2
Mus musculus [19] = test: Hepatoprotective activity against APAP-induced acute liver injury in C57BL/6N mouse assessed as reduction in lipid peroxidation by measuring MDA levels at 30 mg/kg, po administered 45 mins after APAP challenge; assay type: functional, organism-based; summary of the method: as §2
Mus musculus [20] = test: Hepatoprotective activity against APAP-induced acute liver injury in C57BL/6N mouse assessed as increase in SOD levels at 30 mg/kg, po administered 45 mins after APAP challenge; assay type: functional, organism-based; summary of the method: as §2
[21] = Metabolic stability in rat liver microsomes assessed as compound remaining at 1 uM up to 40 mins by LC-MS/MS method relative to control
[22] = Aqueous solubility of compound in phosphate buffer at pH 7.4//MeOH after 24 hrs by LC-MS/MS method; assay type: physicochemical
[23] = Half life in rat liver microsomes at 1 uM up to 40 mins by LC-MS/MS method
[24] = Intrinsic clearance in rat liver microsomes at 1 uM up to 40 mins by LC-MS/MS method; details: read-out: CLH

SMILES: CC(C)c1onc(-c2c(Cl)cccc2Cl)c1COc1ccc(S(C)(=O)=O)cc1
Activity [1]: inactive

SMILES: COC(=O)c1cccc(OCc2c(-c3c(Cl)cccc3Cl)noc2C(C)C)c1
Activity [1]: inactive

SMILES: CC(C)c1onc(-c2c(Cl)cccc2Cl)c1COc1ccccc1
Activity [1]: inactive

SMILES: CC[C@H]1[C@@H](O)[C@@H]2[C@H](CC[C@]3(C)[C@@H]([C@H](C)CCC(=O)O)CC[C@@H]23)[C@@]2(C)CC[C@@H](O)C[C@@H]12 [OBETICHOLIC ACID]
remaining at 40 min, 1 µM [21]: 27%
solubility at 24 h [22]: > 200 µM
half-life at 1 µM [23]: 21 min
microsomal CLint at 1 µM [24]: 109 µL/min/mg

SMILES: CC(C)c1onc(-c2c(Cl)cccc2Cl)c1COc1ccc(C(=O)O)cc1
Activity [1]: inactive

SMILES: CC(C)c1onc(-c2c(Cl)cccc2Cl)c1COc1cccc(C(=O)O)c1
Activity [1]: inactive

The next lines start with results.

Activity [1]: inactive
SMILES: COC(=O)c1cccc(-c2ccc(OCc3c(-c4c(Cl)cccc4Cl)noc3C(C)C)cc2)c1

Activity [3]: inactive
Activity [4]: inactive
Activity [1]: inactive
Activity [12]: inactive
SMILES: CC(C)c1onc(-c2c(Cl)cccc2Cl)c1COc1ccc(COc2ccc(C(=O)O)cc2)cc1
Activity (Mus musculus [2]): Active
Activity (Mus musculus [5]): Active
Activity (Mus musculus [6]): Active
Activity (Mus musculus [7]): Active
Activity (Mus musculus [8]): Active
Activity (Mus musculus [9]): Active
Activity (Mus musculus [10]): Active
Activity (Mus musculus [11]): Active
Activity (Mus musculus [13]): Active
Activity (Mus musculus [14]): Active
Cp (Mus musculus [15]): 615 nM
Activity (Mus musculus [16]): Active
Activity (Mus musculus [17]): Active
Activity (Mus musculus [18]): Active
Activity (Mus musculus [19]): Active
Activity (Mus musculus [20]): Active

Activity [1]: inactive
SMILES: CC(C)c1onc(-c2c(Cl)cccc2Cl)c1COc1ccc(COc2cccc(C#N)c2)cc1

Activity [1]: inactive
SMILES: CC(C)c1onc(-c2c(Cl)cccc2Cl)c1COc1cccc(CO)c1

Activity [1]: inactive
SMILES: CC(C)c1onc(-c2c(Cl)cccc2Cl)c1COc1ccc(C#N)cc1

Activity [1]: inactive
SMILES: CC(C)c1onc(-c2c(Cl)cccc2Cl)c1COc1ccc(COc2ccc(CO)cc2)cc1
